Data set [1] deals with MAP kinase-activated protein kinase 2 (Homo sapiens) (UniProt P49137). As to the kind of experiment: Inhibition of MAPKAPK2 (unknown origin) at 0.19 uM relative to control.
The target of data set [2] is Hepatocyte growth factor receptor (Homo sapiens) (UniProt P08581). As to the kind of experiment: Inhibition of MET (unknown origin) at 0.19 uM relative to control.
Data set [3] deals with Serine/threonine-protein kinase pim-1 (Homo sapiens) (UniProt P11309). As to the kind of experiment: Inhibition of PIM1 (unknown origin) at 0.19 uM relative to control.
Chain of Serine/threonine-protein kinase pim-1 (Homo sapiens) (P11309 whole entry, looked up): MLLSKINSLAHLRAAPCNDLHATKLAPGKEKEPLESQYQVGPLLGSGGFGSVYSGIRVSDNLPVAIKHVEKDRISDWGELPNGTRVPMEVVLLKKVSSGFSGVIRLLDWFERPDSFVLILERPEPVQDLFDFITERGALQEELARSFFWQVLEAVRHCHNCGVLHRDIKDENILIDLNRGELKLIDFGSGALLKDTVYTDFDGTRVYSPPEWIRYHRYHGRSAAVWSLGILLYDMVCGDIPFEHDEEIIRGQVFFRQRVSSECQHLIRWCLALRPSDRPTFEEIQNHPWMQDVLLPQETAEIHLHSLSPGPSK
Data set [4] has as its target T1, cGMP-dependent protein kinase 1 (Homo sapiens) (UniProt Q13976).
T1 sequence (whole entry): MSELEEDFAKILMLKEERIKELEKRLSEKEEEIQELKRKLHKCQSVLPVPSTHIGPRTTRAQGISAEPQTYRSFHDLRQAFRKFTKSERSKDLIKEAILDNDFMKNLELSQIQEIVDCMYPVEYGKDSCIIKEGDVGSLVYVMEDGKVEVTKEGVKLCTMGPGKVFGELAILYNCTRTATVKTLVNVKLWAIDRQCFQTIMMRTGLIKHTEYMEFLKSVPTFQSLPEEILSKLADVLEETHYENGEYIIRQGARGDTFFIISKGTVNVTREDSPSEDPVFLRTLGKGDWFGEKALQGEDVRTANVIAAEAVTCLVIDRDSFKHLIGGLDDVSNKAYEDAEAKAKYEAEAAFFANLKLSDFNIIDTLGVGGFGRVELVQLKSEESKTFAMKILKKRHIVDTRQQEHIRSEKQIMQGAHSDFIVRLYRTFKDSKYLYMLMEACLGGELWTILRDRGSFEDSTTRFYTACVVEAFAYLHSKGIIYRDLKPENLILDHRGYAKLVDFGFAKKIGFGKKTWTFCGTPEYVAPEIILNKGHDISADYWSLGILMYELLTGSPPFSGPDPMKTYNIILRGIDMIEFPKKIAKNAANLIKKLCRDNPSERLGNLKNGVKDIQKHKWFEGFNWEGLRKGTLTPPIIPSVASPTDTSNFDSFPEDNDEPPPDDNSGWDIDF
As to the kind of experiment: Inhibition of PKG-alpha (unknown origin) at 0.19 uM relative to control.

Data set [5] concerns Tyrosine-protein kinase ABL1 (Homo sapiens), P00519 [E255K]. As to the kind of experiment: Inhibition of ABL1 E255K mutant (unknown origin) at 0.19 uM relative to control.
The target in data set [6] is MAP kinase-interacting serine/threonine-protein kinase 1 (Homo sapiens) (UniProt Q9BUB5). As to the kind of experiment: Inhibition of MNK1 (unknown origin) at 0.19 uM relative to control.
Data set [7] has as its target Serine/threonine-protein kinase PAK 5 (Homo sapiens) (UniProt Q9P286). Put plainly: Inhibition of PAK5/PAK7 (unknown origin) at 0.19 uM relative to control.
In data set [8] the target is Fibroblast growth factor receptor 4 (Homo sapiens) (UniProt P22455). Put plainly: Inhibition of FGFR4 (unknown origin) at 0.19 uM relative to control.
Data set [9] has as its target Tyrosine-protein kinase Fer (Homo sapiens) (UniProt P16591). As to the kind of experiment: Inhibition of Fer (unknown origin) at 0.19 uM relative to control.
For data set [10], the target named is ALK tyrosine kinase receptor (Homo sapiens) (UniProt Q9UM73). As to the kind of experiment: Inhibition of ALK (unknown origin) at 0.19 uM relative to control.
The target of data set [11] is Protein-tyrosine kinase 2-beta (Homo sapiens) (UniProt Q14289). As to the kind of experiment: Inhibition of PYK2 (unknown origin) at 0.19 uM relative to control.
Chain of Protein-tyrosine kinase 2-beta (Homo sapiens) (Q14289 whole entry, looked up): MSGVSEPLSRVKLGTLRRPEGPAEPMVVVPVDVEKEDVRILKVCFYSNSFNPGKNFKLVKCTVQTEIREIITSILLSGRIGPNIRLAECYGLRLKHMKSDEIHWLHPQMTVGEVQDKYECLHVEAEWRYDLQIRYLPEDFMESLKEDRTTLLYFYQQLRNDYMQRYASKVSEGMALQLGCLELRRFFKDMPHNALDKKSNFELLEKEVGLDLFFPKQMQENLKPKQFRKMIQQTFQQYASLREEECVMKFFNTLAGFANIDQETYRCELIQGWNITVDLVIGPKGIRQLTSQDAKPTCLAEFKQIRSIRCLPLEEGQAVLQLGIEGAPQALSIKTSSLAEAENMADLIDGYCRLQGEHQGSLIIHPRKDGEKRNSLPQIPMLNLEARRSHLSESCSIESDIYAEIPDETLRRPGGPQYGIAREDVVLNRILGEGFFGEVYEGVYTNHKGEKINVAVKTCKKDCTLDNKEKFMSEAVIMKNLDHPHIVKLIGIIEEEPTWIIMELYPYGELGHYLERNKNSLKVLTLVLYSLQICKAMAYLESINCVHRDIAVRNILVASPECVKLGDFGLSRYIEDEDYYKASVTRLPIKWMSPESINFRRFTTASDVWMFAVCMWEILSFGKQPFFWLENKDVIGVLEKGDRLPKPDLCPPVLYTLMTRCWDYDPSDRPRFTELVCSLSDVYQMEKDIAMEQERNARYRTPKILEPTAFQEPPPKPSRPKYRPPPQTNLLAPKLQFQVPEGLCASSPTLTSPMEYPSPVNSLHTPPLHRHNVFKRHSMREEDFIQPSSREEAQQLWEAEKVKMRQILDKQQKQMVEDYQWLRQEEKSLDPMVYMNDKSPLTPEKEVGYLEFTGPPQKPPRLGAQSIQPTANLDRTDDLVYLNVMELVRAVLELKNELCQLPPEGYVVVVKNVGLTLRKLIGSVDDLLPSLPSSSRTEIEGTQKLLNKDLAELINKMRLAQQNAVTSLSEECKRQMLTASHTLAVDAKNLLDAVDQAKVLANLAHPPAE
Data set [12] has as its target T2, CDK4/Cyclin D3 (Homo sapiens) (UniProt P11802+P30281). As to the kind of experiment: Inhibition of CDK4/CyclinD3 (unknown origin) at 0.19 uM relative to control. The data set is classed as protein-complex assay.
The target in data set [13] is CDK6/cyclin D3 (Homo sapiens) (UniProt P30281+Q00534). As to the kind of experiment: Inhibition of CDK6/CyclinD3 (unknown origin) at 0.19 uM relative to control. The data set is classed as protein-complex assay.
A further data set deals with Mus musculus. Put plainly: Antiinflammatory activity in C57BL/6J mouse assessed as reduction in recombinant mouse IL-6 induced serum hepcidin level at 30 mg/kg, po pretreated for 30 mins followed by IL-6 challenge and measured after 4 hrs by LC-MS/MS analysis. The data set is classed as functional, organism-based. The method in brief: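 Male C57BL/6J mice, 9 weeks old, were dosed orally at 30 mg/kg (0.5% methylcellulose suspension, n = 4) 30 min before intravenous mouse IL-6. Blood was taken 4 h after IL-6 and serum hepcidin concentration measured. The comparison was against a 0.5% MC vehicle group, with a saline group included, by t-test.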

The nature of data set [14]: Metabolic stability in pooled CD1 mouse liver microsomes assessed as parent compound remaining at 1 uM after 30 mins by LC-MS/MS analysis. It counts as ADME, microsome. As to conditions: read-out: Stability.
Data set [15] concerns the target Mitogen-activated protein kinase 1 (Homo sapiens) (UniProt P28482). Put plainly: Inhibition of Erk2 (unknown origin) at 0.164 uM relative to control.
For data set [16], the target named is Ephrin type-A receptor 1 (Homo sapiens) (UniProt P21709). Put plainly: Inhibition of EPHA1 (unknown origin) at 0.164 uM relative to control.
For data set [17], the target named is Mitogen-activated protein kinase kinase kinase kinase 4 (Homo sapiens) (UniProt O95819). As to the kind of experiment: Inhibition of HGK (unknown origin) at 0.164 uM relative to control.
The target in data set [18] is Ephrin type-A receptor 3 (Homo sapiens) (UniProt P29320). Put plainly: Inhibition of EPHA3 (unknown origin) at 0.164 uM relative to control.
In data set [19] the target is Vascular endothelial growth factor receptor 3 (Homo sapiens) (UniProt P35916). Put plainly: Inhibition of FLT4 (unknown origin) at 0.164 uM relative to control.
For data set [20], the target named is Casein kinase I isoform gamma-1 (Homo sapiens) (UniProt Q9HCP0). As to the kind of experiment: Inhibition of CK1-gamma1 (unknown origin) at 0.164 uM relative to control.
Data set [21] concerns the target STE20-like serine/threonine-protein kinase (Homo sapiens) (UniProt Q9H2G2). Put plainly: Inhibition of SLK (unknown origin) at 0.164 uM relative to control.
In data set [22] the target is Macrophage-stimulating protein receptor (Homo sapiens) (UniProt Q04912). Put plainly: Inhibition of MST1R (unknown origin) at 0.164 uM relative to control.
Chain of Macrophage-stimulating protein receptor (Homo sapiens) (Q04912 25-304 limits assumed): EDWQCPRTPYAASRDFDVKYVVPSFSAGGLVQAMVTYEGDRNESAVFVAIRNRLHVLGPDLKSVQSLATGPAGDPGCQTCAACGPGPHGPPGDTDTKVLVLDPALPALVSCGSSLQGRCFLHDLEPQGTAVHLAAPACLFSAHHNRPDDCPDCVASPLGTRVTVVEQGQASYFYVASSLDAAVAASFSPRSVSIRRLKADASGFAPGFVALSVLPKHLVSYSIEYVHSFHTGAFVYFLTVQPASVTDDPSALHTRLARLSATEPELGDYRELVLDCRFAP
Chain of Macrophage-stimulating protein receptor (Homo sapiens) (Q04912 310-1400 limits assumed): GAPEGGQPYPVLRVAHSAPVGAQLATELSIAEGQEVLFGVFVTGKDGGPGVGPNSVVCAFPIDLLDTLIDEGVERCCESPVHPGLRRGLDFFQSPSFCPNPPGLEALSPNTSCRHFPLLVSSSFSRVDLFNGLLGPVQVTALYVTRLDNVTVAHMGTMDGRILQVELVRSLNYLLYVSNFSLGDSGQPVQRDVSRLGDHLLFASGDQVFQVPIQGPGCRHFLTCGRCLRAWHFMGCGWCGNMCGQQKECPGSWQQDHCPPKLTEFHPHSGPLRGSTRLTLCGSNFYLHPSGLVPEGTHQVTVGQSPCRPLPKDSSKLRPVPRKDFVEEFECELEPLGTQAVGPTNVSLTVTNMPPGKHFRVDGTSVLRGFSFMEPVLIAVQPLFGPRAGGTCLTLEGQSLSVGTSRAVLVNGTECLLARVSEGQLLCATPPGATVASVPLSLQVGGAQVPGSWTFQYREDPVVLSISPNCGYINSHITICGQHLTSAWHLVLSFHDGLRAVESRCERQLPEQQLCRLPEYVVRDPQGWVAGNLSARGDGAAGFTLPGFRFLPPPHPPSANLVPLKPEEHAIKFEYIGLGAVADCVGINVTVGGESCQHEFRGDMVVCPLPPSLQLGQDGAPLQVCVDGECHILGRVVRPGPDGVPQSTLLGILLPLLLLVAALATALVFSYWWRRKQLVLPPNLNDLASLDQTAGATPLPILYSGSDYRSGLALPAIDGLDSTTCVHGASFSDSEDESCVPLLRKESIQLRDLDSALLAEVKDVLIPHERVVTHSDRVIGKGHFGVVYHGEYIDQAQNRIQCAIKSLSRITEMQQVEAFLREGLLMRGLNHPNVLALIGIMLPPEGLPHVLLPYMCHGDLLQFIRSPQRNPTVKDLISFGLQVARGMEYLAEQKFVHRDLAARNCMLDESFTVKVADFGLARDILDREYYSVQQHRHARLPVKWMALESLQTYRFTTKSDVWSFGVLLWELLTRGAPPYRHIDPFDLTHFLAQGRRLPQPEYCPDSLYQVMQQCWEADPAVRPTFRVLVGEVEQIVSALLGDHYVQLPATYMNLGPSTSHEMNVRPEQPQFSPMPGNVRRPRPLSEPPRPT
In data set [23] the target is Protein-tyrosine kinase 2-beta (Homo sapiens) (UniProt Q14289). Put plainly: Inhibition of PYK2 (unknown origin) at 0.164 uM relative to control.
For data set [24], the target named is Death-associated protein kinase 1 (Homo sapiens) (UniProt P53355). Put plainly: Inhibition of DAPK1 (unknown origin) at 0.164 uM relative to control.
Data set [25] addresses T2, CDK4/Cyclin D3 (Homo sapiens). Put plainly: Inhibition of CDK4/CyclinD3 (unknown origin) at 0.164 uM relative to control. It counts as protein-complex assay.
The target in data set [26] is Rho-associated protein kinase 1 (Homo sapiens) (UniProt Q13464). Put plainly: Inhibition of ROCK1 (unknown origin) at 0.45 uM relative to control.
In data set [27] the target is Macrophage-stimulating protein receptor (Homo sapiens) (UniProt Q04912). Put plainly: Inhibition of MST1R (unknown origin) at 0.45 uM relative to control.

Molecules are shown by their SMILES. Active and inactive are the calls of the source. The calls are words filed in the database; no cut-off is given here.

For orientation: inhibition means the relative decrease from the control value, in per cent.

Chain of Tyrosine-protein kinase Fer (Homo sapiens) (P16591 whole entry, looked up): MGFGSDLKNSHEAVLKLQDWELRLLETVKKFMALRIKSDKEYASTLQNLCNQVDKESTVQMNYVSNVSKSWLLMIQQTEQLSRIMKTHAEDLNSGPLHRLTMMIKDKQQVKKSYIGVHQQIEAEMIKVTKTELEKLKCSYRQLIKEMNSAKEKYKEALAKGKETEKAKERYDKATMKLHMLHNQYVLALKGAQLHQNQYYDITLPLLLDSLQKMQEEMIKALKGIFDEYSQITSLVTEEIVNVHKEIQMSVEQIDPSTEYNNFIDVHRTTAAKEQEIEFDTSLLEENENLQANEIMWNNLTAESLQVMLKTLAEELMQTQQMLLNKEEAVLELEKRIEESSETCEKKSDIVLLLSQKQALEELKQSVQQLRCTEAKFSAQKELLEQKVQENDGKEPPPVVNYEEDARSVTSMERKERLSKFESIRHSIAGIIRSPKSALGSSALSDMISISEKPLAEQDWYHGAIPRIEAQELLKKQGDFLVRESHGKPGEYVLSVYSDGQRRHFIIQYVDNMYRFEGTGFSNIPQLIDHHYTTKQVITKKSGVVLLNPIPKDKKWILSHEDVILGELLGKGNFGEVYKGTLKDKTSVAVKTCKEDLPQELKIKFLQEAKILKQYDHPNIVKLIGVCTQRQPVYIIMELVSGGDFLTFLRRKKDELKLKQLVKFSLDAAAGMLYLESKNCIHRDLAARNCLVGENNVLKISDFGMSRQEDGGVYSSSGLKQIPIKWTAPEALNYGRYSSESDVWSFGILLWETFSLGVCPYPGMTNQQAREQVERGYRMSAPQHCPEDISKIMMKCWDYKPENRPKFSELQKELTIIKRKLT
Chain of Mitogen-activated protein kinase 1 (Homo sapiens) (P28482 whole entry): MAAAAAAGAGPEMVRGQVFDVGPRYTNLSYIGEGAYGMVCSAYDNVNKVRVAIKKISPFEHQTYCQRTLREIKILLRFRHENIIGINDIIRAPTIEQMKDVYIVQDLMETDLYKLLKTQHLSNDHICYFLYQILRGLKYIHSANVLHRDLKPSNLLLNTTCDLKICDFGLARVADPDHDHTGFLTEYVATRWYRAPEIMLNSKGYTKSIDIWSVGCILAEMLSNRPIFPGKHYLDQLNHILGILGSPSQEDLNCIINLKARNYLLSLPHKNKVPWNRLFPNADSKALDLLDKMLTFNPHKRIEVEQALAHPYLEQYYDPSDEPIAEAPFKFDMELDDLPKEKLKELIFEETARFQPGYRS
Chain of MAP kinase-activated protein kinase 2 (Homo sapiens) (P49137 whole entry, looked up): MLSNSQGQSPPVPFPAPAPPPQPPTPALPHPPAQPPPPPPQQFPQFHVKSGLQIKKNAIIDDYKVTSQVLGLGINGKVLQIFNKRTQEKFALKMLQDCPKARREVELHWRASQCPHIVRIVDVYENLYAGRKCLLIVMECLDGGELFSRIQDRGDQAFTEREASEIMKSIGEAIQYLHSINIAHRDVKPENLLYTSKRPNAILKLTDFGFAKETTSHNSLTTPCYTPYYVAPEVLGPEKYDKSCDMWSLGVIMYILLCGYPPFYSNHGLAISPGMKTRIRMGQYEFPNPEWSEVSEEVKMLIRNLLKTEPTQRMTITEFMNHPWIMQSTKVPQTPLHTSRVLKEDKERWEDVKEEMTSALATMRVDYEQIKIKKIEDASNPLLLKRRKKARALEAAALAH
Chain of Serine/threonine-protein kinase PAK 5 (Homo sapiens) (Q9P286 whole entry, looked up): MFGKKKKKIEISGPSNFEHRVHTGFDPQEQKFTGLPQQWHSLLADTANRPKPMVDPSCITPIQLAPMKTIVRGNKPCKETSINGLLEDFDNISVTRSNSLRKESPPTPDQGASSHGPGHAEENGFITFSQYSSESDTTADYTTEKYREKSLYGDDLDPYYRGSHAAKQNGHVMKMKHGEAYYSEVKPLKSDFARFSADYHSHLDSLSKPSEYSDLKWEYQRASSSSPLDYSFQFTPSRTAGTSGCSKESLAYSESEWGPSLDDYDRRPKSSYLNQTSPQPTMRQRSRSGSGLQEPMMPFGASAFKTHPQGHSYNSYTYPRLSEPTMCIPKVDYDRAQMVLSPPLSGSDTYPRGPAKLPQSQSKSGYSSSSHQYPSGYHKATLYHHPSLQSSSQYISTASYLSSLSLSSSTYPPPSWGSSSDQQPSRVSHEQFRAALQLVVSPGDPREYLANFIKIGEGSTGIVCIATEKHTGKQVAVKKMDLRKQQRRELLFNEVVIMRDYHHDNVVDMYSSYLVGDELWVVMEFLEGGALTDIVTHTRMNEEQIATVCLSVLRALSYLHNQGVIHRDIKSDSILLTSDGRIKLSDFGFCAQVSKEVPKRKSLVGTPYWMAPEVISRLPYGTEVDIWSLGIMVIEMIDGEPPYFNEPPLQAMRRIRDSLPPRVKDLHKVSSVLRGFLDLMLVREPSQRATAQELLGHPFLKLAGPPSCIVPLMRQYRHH

As for `Cc1[nH]nc(C2CC2)c1-c1ccc2c(-c3ccc(N4CCN(C)CC4)nc3)n[nH]c2c1`, the inhibition in data set [1] is 1.7%; in [2] it was 7.3%; in [3], -1.3%; in data set [4], -3.7%; in [5], 64.7%; in data set [6], -1%. The inhibition in [7] is -2.7%; in data set [8], 5.3%; in data set [9], -2.3%; in [10], 6.7%; in data set [11], -1.7%; in [12], -8%. Also, in data set [13], the inhibition is -2%.
With `COC(=O)Nc1cc(-c2c(C3CC3)n[nH]c2C)cc2[nH]ncc12`, the result with Mus musculus was Active. The remaining at 0.5 h, 1 µM in data set [14] came to 84%. Besides, the inhibition in [15] was 9%; in data set [16] it was 1%; in data set [17], 5%; in data set [18] it was -6.7%; in [19] it was 5.3%; in [20], -2.7%. The inhibition in data set [21] is 4.7%; in data set [22] it was -5%; in [23] it was 2.7%; in data set [24] it was -3.7%; in data set [25], -0.7%.
As for `Cc1n[nH]c(C)c1-c1ccc2c(NC(=O)c3ccc(N4CCN(C)CC4)cc3)n[nH]c2c1`, the values for the inhibition in [26] and in data set [27] were -2% and -1%, respectively.
